Reference: ChEMBL document CHEMBL4364350, “Use of a fluorescence assay to determine relative affinities of semisynthetic aminoglycosides to small RNAs representing bacterial and mitochondrial A sites” (Bioorg Med Chem, 2019)
pIC50, pKd: −log10 of the molar value. ≈ marks a conversion by molar mass, not a printed value.

Key:
[1] = test system: Escherichia coli; assay: Antibacterial activity against Escherichia coli AG001 incubated for overnight by broth microdilution assay; format: functional
[2] = Anti-ribosomal activity against human-bacterial hybrid ribosome containing human mitochondrial ribosome A site harboring wild type 12s rRNA assessed as inhibition of cell-free translation by dual luciferase reporter assay
[3] = Binding affinity to 5'-fluorescein-tagged human mitochondrial ribosome A site mutant duplex RNA incubated for 2 mins by fluorescence spectrophotometry analysis
Summary of the method: (§1)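 The 5'-fluorescein-labelled strand was set to 1 μM in binding buffer (10 mM HEPES pH 7.4, 150 mM NaCl, 3 mM Na2EDTA). The complementary strand was annealed at 95 °C for 1 min, then cooled slowly overnight. Aminoglycoside was added in 12–15 aliquots of 2 μL, each followed by 2 min incubation. Excitation 490 nm; 520 nm emission was volume-corrected. Fraction bound was fitted to a quadratic equation for apparent Kd, from three independent trials.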

[4] = test system: human mitochondrial ribosome A site (mutant) RNA; assay: Selectivity ratio of Kd for 5'-fluorescein-tagged human mitochondrial ribosome A site mutant duplex RNA to Kd for 5'-fluorescein-tagged Escherichia coli ribosomal A site wt-bac duplex RNA; format: toxicity
[5] = Anti-ribosomal activity against human-bacterial hybrid ribosome containing human mitochondrial ribosome A site harboring A1555G mutant 12s rRNA assessed as inhibition of cell-free translation by dual luciferase reporter assay
[6] = Selectivity ratio of IC50 for anti-ribosomal activity against human-bacterial hybrid ribosome containing human mitochondrial ribosome A site harboring A1555G mutant 12s rRNA to IC50 for anti-ribosomal activity against bacterial 70S hybrid ribosomes
[7] = Selectivity ratio of IC50 for anti-ribosomal activity against human-bacterial hybrid ribosome containing human mitochondrial ribosome A site harboring wild type 12s rRNA to IC50 for anti-ribosomal activity against bacterial 70S hybrid ribosomes
[8] = Binding affinity to 5'-fluorescein-tagged human mitochondrial ribosomal A site wt-duplex RNA incubated for 2 mins by fluorescence spectrophotometric analysis; summary of the method: as §1
[9] = test system: human mitochondrial ribosomal A site (wild type) RNA; assay: Selectivity ratio of Kd for 5'-fluorescein-tagged human mitochondrial ribosomal A site wt-duplex RNA to Kd for 5'-fluorescein-tagged Escherichia coli ribosomal A site wt-bac duplex RNA; format: toxicity
[10] = Binding affinity to 5'-fluorescein-tagged Escherichia coli ribosomal A site wt-bac duplex RNA incubated for 2 mins by fluorescence spectrophotometric analysis; summary of the method: as §1
[11] = test system: Escherichia coli; assay: Binding affinity to 5'-fluorescein-tagged Escherichia coli ribosomal A site wt-bac duplex RNA assessed as conformational change in RNA by measuring decrease in fluorescence intensity incubated for 2 mins by fluorescence spectrophotometric analysis; summary of the method: as §1
[12] = Binding affinity to 5'-fluorescein-tagged bacterial ribosomal A site 27-nucleotide hairpin RNA construct by fluorescence analysis; parameters: species or system Bacteria
[13] = test system: Escherichia coli; assay: Potency index, ratio of paromomycin Kd to compound Kd for 5'-fluorescein-tagged Escherichia coli ribosomal A site wt-bac duplex RNA incubated for 2 mins by fluorescence spectrophotometric analysis
[14] = target: Bacterial 70S ribosome; assay: Anti-ribosomal activity against bacterial 70S hybrid ribosomes assessed as inhibition of cell-free translation incubated for 35 mins by dual luciferase reporter assay; format: subcellular, Bacteria

SMILES	MIC [1] [µg/mL]	IC50 [2] [µg/mL]	pKd [3]	selectivity ratio [4]	IC50 [5] [µg/mL]	Ratio IC50 [6]	Ratio IC50 [7]	pKd [8]	selectivity ratio [9]	pKd [10]	inhibition [11] [%]	pKd [12]	Ratio [13]	pIC50 [14]
NC[C@@H]1O[C@H](O[C@H]2[C@@H](O)[C@H](O[C@@H]3[C@@H](O)[C@H](N)C[C@H](N)[C@H]3O[C@H]3O[C@H](CO)[C@@H](O)[C@H](O)[C@H]3N)O[C@@H]2CO)[C@H](N)[C@@H](O)[C@@H]1O [PAROMOMYCIN]	4 (≈ 6.5 µM)	51 (≈ 82.8 µM)	5.55	560	6 (≈ 9.75 µM)	200	1700	5.19	1300	8.30	–	–	–	–
NC[C@@H]1O[C@H](O[C@H]2[C@@H](O)[C@H](O[C@@H]3[C@@H](O)[C@H](N)C[C@H](N)[C@H]3O[C@H]3O[C@H](CN)[C@@H](O)[C@H](O)[C@H]3N)O[C@@H]2CO)[C@H](N)[C@@H](O)[C@@H]1O [FRAMYCETIN]	–	–	7.00	100	–	20	200	5.96	1100	9.00	20	8.30	–	–
CCC[C@H]1[C@H](O)[C@@H](N)[C@@H](O[C@H]2[C@H](O[C@@H]3O[C@H](CO)[C@@H](O[C@H]4O[C@@H](CN)[C@@H](O)[C@H](O)[C@H]4N)[C@H]3O)[C@@H](O)[C@H](N)C[C@@H]2N)O[C@@H]1CO	2 (≈ 3.12 µM)	167 (≈ 260 µM)	5.24	2900	51 (≈ 79.5 µM)	1730	5570	4.57	13400	8.70	–	–	2.5	7.33
CCO[C@H]1[C@H](O)[C@@H](N)[C@@H](O[C@H]2[C@H](O[C@@H]3O[C@H](CO)[C@@H](O[C@H]4O[C@@H](CN)[C@@H](O)[C@H](O)[C@H]4N)[C@H]3O)[C@@H](O)[C@H](N)C[C@@H]2N)O[C@@H]1CO	16 (≈ 24.9 µM)	97 (≈ 151 µM)	5.07	287	120 (≈ 186 µM)	1500	1210	4.89	427	7.52	–	–	–	6.91
